Experimental data taken from ChEMBL document CHEMBL5523690, “Synergistic effect of tryptamine-urea derivatives to overcome the chromosomally-mediated colistin resistance in Klebsiella pneumoniae” (Bioorg Med Chem, 2024).

Tests used:
Type in all cases: functional
Escherichia coli [1] = test: Antibacterial activity against colistin resistant Escherichia coli NTCC 13846 harboring mcr-1 gene assessed as inhibition of visible bacterial growth measured after 20 hrs under aerobic condition by two fold serial dilution assay
Pseudomonas aeruginosa [2] = test: Antibacterial activity against Pseudomonas aeruginosa ATCC27853 assessed as inhibition of visible bacterial growth measured after 20 hrs under aerobic condition by two fold serial dilution assay
Outline: (§1)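 Broth microdilution following EUCAST. Compound was tested at final well concentrations of 0.25–128 µg/mL against 5.10^5 CFU/mL inoculum, incubated 20 h at 37 °C aerobically. MIC was taken as the lowest concentration with no visible growth. There were three independent experiments per strain.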

Escherichia coli [3] = test: Colistin adjuvant activity against colistin-resistant Escherichia coli A50 assessed as antibacterial effect by measuring colistin MIC incubated for 24 hrs under aerobic condition by two fold serial dilution method
Pseudomonas aeruginosa [4] = test: Antibacterial activity against chromosomally-mediated colistin resistant Pseudomonas aeruginosa 10039 assessed as inhibition of visible bacterial growth measured after 20 hrs under aerobic condition by two fold serial dilution assay
Klebsiella pneumoniae [5] = test: Colistin adjuvant activity against colistin-resistant Klebsiella pneumoniae BA03057 assessed as colistin MIC by measuring potentiation fold incubated for 24 hrs under aerobic condition by two fold serial dilution method relative to colistin alone
Pseudomonas aeruginosa [6] = test: Antibacterial activity against chromosomally-mediated colistin resistant Pseudomonas aeruginosa 15080 assessed as inhibition of visible bacterial growth measured after 20 hrs under aerobic condition by two fold serial dilution assay
Klebsiella pneumoniae [7] = test: Colistin adjuvant activity against colistin-resistant Klebsiella pneumoniae BA03057 assessed as antibacterial effect by measuring colistin MIC incubated for 24 hrs under aerobic condition by two fold serial dilution method
Pseudomonas aeruginosa [8] = test: Antibacterial activity against chromosomally-mediated colistin resistant Pseudomonas aeruginosa 1002 assessed as inhibition of visible bacterial growth measured after 20 hrs under aerobic condition by two fold serial dilution assay
Escherichia coli [9] = test: Colistin adjuvant activity against colistin-resistant Escherichia coli A50 assessed as colistin MIC by measuring potentiation fold incubated for 24 hrs under aerobic condition by two fold serial dilution method relative to colistin alone
Escherichia coli [10] = test: Antibacterial activity against colistin resistant Escherichia coli A50 harboring mcr-1 gene assessed as inhibition of visible bacterial growth measured after 20 hrs under aerobic condition by two fold serial dilution assay
Escherichia coli [11] = test: Antibacterial activity against Escherichia coli ATCC25922 assessed as inhibition of visible bacterial growth measured after 20 hrs under aerobic condition by two fold serial dilution assay; outline: as §1
Klebsiella pneumoniae [12] = test: Antibacterial activity against chromosomally-mediated resistant Klebsiella pneumoniae BA03057 assessed as inhibition of visible bacterial growth measured after 20 hrs under aerobic condition by two fold serial dilution assay
Klebsiella pneumoniae [13] = test: Antibacterial activity against Klebsiella pneumoniae ATCC700603 assessed as inhibition of visible bacterial growth measured after 20 hrs under aerobic condition by two fold serial dilution assay; outline: as §1
Klebsiella pneumoniae [14] = test: Synergistic antibacterial activity against Klebsiella pneumoniae BA03057 assessed as fractional inhibitory concentration index incubated for 24 hrs under aerobic condition in presence of colistin by checkerboard assay
Outline: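 Checkerboard against KP BA03057 at 5.10^5 CFU/mL. Colistin was two-fold diluted 0–64 µg/mL across compound two-fold diluted 0–100 µM. Plates were incubated 24 h at 37 °C aerobically and absorbance read at 600 nm. FICI = MIC(compound, combined)/MIC(compound alone) + MIC(colistin, combined)/MIC(colistin alone), with synergy at FICI < 0.5. Plates were run in duplicate.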

Row | Molecule | MIC (Escherichia coli [1]) [µg/mL] | MIC (Pseudomonas aeruginosa [2]) [µg/mL] | MIC (Escherichia coli [3]) [µg/mL] | MIC (Pseudomonas aeruginosa [4]) [µg/mL] | fold change (FC) (Klebsiella pneumoniae [5]) | MIC (Pseudomonas aeruginosa [6]) [µg/mL] | MIC (Klebsiella pneumoniae [7]) [µg/mL] | MIC (Pseudomonas aeruginosa [8]) [µg/mL] | fold change (FC) (Escherichia coli [9]) | MIC (Escherichia coli [10]) [µg/mL] | MIC (Escherichia coli [11]) [µg/mL] | MIC (Klebsiella pneumoniae [12]) [µg/mL] | MIC (Klebsiella pneumoniae [13]) [µg/mL] | fractional inhibitory concentration index (FICI) (Klebsiella pneumoniae [14])
1 | CCCNC(=O)NCCc1c[nH]c2ccccc12 | > 128 | > 128 | 4 | > 128 | 0.125 | > 128 | 8 | > 128 | 0.5 | > 128 | > 128 | > 128 | > 128 | 
2 | O=C(NCCc1c[nH]c2ccccc12)Nc1ccccc1Cl | > 128 | > 128 | 8 | > 128 | 0.125 | > 128 | 8 | > 128 | 1 | > 128 | > 128 | > 128 | > 128 | 
3 | Cc1ccc(NC(=O)NCCc2c[nH]c3ccccc23)cc1 | > 128 | > 128 | 4 | > 128 | 0.125 | > 128 | 8 | > 128 | 0.5 | > 128 | > 128 | > 128 | > 128 | 
4 | O=C(NCCc1c[nH]c2ccccc12)NCc1ccccc1 | > 128 | > 128 | 4 | > 128 | 0.125 | > 128 | 8 | > 128 | 0.5 | > 128 | > 128 | > 128 | > 128 | 
5 | O=C(NCCc1c[nH]c2ccccc12)Nc1cccc(Cl)c1 | > 128 | > 128 | 8 | > 128 | 0.031 | > 128 | 2 | > 128 | 1 | > 128 | > 128 | > 128 | > 128 | 0.062
6 | O=C(NCCc1c[nH]c2ccccc12)Nc1ccc(Br)cc1 | > 128 | > 128 | 2 | > 128 | 0.125 | > 128 | 8 | > 128 | 0.25 | > 128 | > 128 | > 128 | > 128 | 
7 | CC(C)(C)NC(=O)NCCc1c[nH]c2ccccc12 | > 128 | > 128 | 8 | > 128 | 0.125 | > 128 | 8 | > 128 | 1 | > 128 | > 128 | > 128 | > 128 | 
8 | O=C(NCCc1c[nH]c2ccccc12)Nc1ccc(F)cc1 | > 128 | > 128 | 4 | > 128 | 0.125 | > 128 | 8 | > 128 | 0.5 | > 128 | > 128 | > 128 | > 128 | 
9 | CCCCCCNC(=O)NCCc1c[nH]c2ccccc12 | > 128 | > 128 | 4 | > 128 | 0.031 | > 128 | 2 | > 128 | 0.5 | > 128 | > 128 | > 128 | > 128 | 0.143
10 | COLISTIN | 2 | 2 |  | 4 |  | 2 |  | 2 |  | 8 | 0.25 | 64 | 0.5 | 
11 | O=C(NCCc1c[nH]c2ccccc12)Nc1ccc(Cl)cc1 | > 128 | > 128 | 4 | > 128 | 0.062 | > 128 | 4 | > 128 | 0.5 | > 128 | > 128 | > 128 | > 128 | 0.276
12 | O=C(NCCc1c[nH]c2ccccc12)Nc1cc(Cl)cc(Cl)c1 | > 128 | > 128 | 2 | > 128 | 0.031 | > 128 | 2 | > 128 | 0.25 | > 128 | > 128 | > 128 | > 128 | 
13 | O=C(NCCc1c[nH]c2ccccc12)Nc1ccccc1 | > 128 | > 128 | 8 | > 128 | 0.125 | > 128 | 8 | > 128 | 1 | > 128 | > 128 | > 128 | > 128 | 
14 | O=C(NCCc1c[nH]c2ccccc12)Nc1ccccc1Br | > 128 | > 128 | 4 | > 128 | 0.031 | > 128 | 2 | > 128 | 0.5 | > 128 | > 128 | > 128 | > 128 | 0.31
15 | O=C(NCCc1c[nH]c2ccccc12)Nc1ccccc1F | > 128 | > 128 | 8 | > 128 | 0.125 | > 128 | 8 | > 128 | 1 | > 128 | > 128 | > 128 | > 128 | 
16 | O=C(NCCc1c[nH]c2ccccc12)Nc1cccc(Br)c1 | > 128 | > 128 | 8 | > 128 | 0.125 | > 128 | 8 | > 128 | 1 | > 128 | > 128 | > 128 | > 128 | 
17 | CC(C)c1ccc(NC(=O)NCCc2c[nH]c3ccccc23)cc1 | > 128 | > 128 | 4 | > 128 | 0.25 | > 128 | 16 | > 128 | 0.5 | > 128 | > 128 | > 128 | > 128 | 
18 | COc1ccc(NC(=O)NCCc2c[nH]c3ccccc23)cc1 | > 128 | > 128 | 4 | > 128 | 0.25 | > 128 | 16 | > 128 | 0.5 | > 128 | > 128 | > 128 | > 128 | 
19 | O=C(NCCc1c[nH]c2ccccc12)Nc1ccc(C(F)(F)F)cc1 | > 128 | > 128 | 8 | > 128 | 0.031 | > 128 | 2 | > 128 | 1 | > 128 | > 128 | > 128 | > 128 | 0.167
